Values after ≈ are worked out from the molar mass of the structure shown.
Tests used:
[1] = Plasma protein binding in human; assay type: ADME, cell-free; settings: read-out: PPB (converted)
[2] = Half life of healthy human; assay type: ADME, organism-based; settings: in vivo
Serum = assay: Drug level in serum of healthy human; assay type: ADME, cell-free
[3] = tested on: Staphylococcus haemolyticus; assay: Antimicrobial activity against vancomycin-intermediate Staphylococcus haemolyticus after 24 hrs by microdilution method; assay type: functional
Summary of the method: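 CLSI broth microdilution in supplemented Mueller-Hinton broth (12.5 μg/ml Mg, 25 μg/ml Ca), with Ca adjusted to 1.1–1.3 mM for daptomycin. Inoculum was 5 × 10^5 CFU/ml, incubated 24 h at 35°C, done in duplicate. For MBC, clear wells were plated on BHI agar and read after 24 h at 35°C.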

Staphylococcus aureus [4] = assay: Antimicrobial activity against vancomycin-resistant Staphylococcus aureus isolate PA assessed as bacterial count at 4 times MIC after 24 hrs by colony counting method; assay type: functional
Summary of the method: (§1)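 Time-kill in triplicate. Mid-exponential culture (OD600 ~0.3) diluted in supplemented Mueller-Hinton broth to 5 × 10^6 CFU/ml. Daptomycin was run at physiologic calcium, 1.1 to 1.3 mM. […] Samples at 0, 1, 4, 8 and 24 h were diluted in cold saline or vacuum filtered, then spiral-plated on BHI agar for 24 h at 35°C. Value is the log10 CFU/ml change from baseline at 24 h.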

Staphylococcus aureus [5] = assay: Antimicrobial activity against vancomycin-resistant Staphylococcus aureus isolate PA assessed as bacterial count at 16 times MIC after 24 hrs by colony counting method; assay type: functional; summary of the method: as §1
Staphylococcus aureus [6] = assay: Antimicrobial activity against vancomycin-intermediate Staphylococcus aureus isolate NJ992 assessed as bacterial count at 8 times MIC after 24 hrs by colony counting method; assay type: functional
Summary of the method: (§2)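 24-h time-kill run in triplicate in supplemented Mueller-Hinton broth (12.5 μg/ml Mg, 25 μg/ml Ca), adjusted to 1.1–1.3 mM Ca for daptomycin. […] Samples were taken at 0, 1, 4, 8 and 24 h and counted on BHI agar after 24 h at 35°C. Value is log10 CFU/ml change from baseline at 24 h.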

Staphylococcus aureus [7] = assay: Antimicrobial activity against vancomycin-intermediate Staphylococcus aureus isolate MU50 assessed as bacterial count at 8 times MIC after 24 hrs by colony counting method; assay type: functional; summary of the method: as §2
Staphylococcus aureus [8] = assay: Antimicrobial activity against vancomycin-intermediate Staphylococcus aureus isolate NJ992 after 24 hrs by microdilution method; assay type: functional; settings: isolate NJ992, 24 h
Summary of the method: (§3)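 Broth microdilution per CLSI, inoculum 5 × 10^5 CFU/ml, Mueller-Hinton broth with 12.5 μg/ml magnesium and 25 μg/ml calcium (SMHB). Daptomycin was instead tested in SMHB at physiologic calcium (final 1.1 to 1.3 mM). Incubation 24 h at 35°C; MIC read; run in duplicate. MBC from 5-μl samples of clear wells plated on BHI agar, 24 h at 35°C.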

Staphylococcus aureus [9] = assay: Antimicrobial activity against vancomycin-resistant Staphylococcus aureus isolate PA assessed as bacterial count at 32 times MIC after 24 hrs by colony counting method; assay type: functional; summary of the method: as §1
Staphylococcus aureus [10] = assay: Antimicrobial activity against vancomycin-resistant Staphylococcus aureus isolate PA assessed as bacterial count at 8 times MIC after 24 hrs by colony counting method; assay type: functional; summary of the method: as §1
Staphylococcus aureus [11] = assay: Antimicrobial activity against vancomycin-resistant Staphylococcus aureus isolate NY after 24 hrs by microdilution method; assay type: functional; summary of the method: as §3
Staphylococcus aureus [12] = assay: Antimicrobial activity against vancomycin-resistant Staphylococcus aureus isolate MI assessed as bacterial count at 8 times MIC after 24 hrs by colony counting method; assay type: functional; summary of the method: as §1
Staphylococcus aureus [13] = assay: Antimicrobial activity against vancomycin-resistant Staphylococcus aureus isolate MI assessed as bacterial count at 16 times MIC after 24 hrs by colony counting method; assay type: functional; summary of the method: as §1
Staphylococcus aureus [14] = assay: Antimicrobial activity against vancomycin-intermediate Staphylococcus aureus after 24 hrs by microdilution method; assay type: functional; summary of the method: as §3
Staphylococcus aureus [15] = assay: Antimicrobial activity against vancomycin-intermediate Staphylococcus aureus isolate MU50 assessed as bacterial count at 16 times MIC after 24 hrs by colony counting method; assay type: functional; summary of the method: as §1
Staphylococcus aureus [16] = assay: Antimicrobial activity against vancomycin-intermediate Staphylococcus aureus isolate MU50 assessed as bacterial count at 32 times MIC after 24 hrs by colony counting method; assay type: functional; summary of the method: as §2
Staphylococcus aureus [17] = assay: Antimicrobial activity against vancomycin-resistant Staphylococcus aureus isolate MI assessed as bacterial count at 4 times MIC after 24 hrs by colony counting method; assay type: functional; summary of the method: as §1
Staphylococcus aureus [18] = assay: Antimicrobial activity against vancomycin-intermediate Staphylococcus aureus isolate MU50 assessed as bacterial count at 4 times MIC after 24 hrs by colony counting method; assay type: functional; summary of the method: as §2
Staphylococcus aureus [19] = assay: Antimicrobial activity against vancomycin-heteroresistant Staphylococcus aureus after 24 hrs by microdilution method; assay type: functional; summary of the method: as §3
Staphylococcus aureus [20] = assay: Antimicrobial activity against vancomycin-intermediate Staphylococcus aureus isolate NJ992 assessed as bacterial count at 4 times MIC after 24 hrs by colony counting method; assay type: functional; summary of the method: as §2
Staphylococcus aureus [21] = assay: Antimicrobial activity against vancomycin-resistant Staphylococcus aureus isolate MI after 24 hrs by microdilution method; assay type: functional; summary of the method: as §3
Staphylococcus aureus [22] = assay: Antimicrobial activity against vancomycin-resistant Staphylococcus aureus isolate PA after 24 hrs by microdilution method; assay type: functional; summary of the method: as §3
Staphylococcus aureus [23] = assay: Antimicrobial activity against vancomycin-intermediate Staphylococcus aureus isolate MU50 after 24 hrs by microdilution method; assay type: functional; settings: isolate MU50, 24 h; summary of the method: as §3
Staphylococcus aureus [24] = assay: Antimicrobial activity against vancomycin-intermediate Staphylococcus aureus isolate NJ992 assessed as bacterial count at 32 times MIC after 24 hrs by colony counting method; assay type: functional; summary of the method: as §2
Staphylococcus aureus [25] = assay: Antimicrobial activity against vancomycin-intermediate Staphylococcus aureus isolate NJ992 assessed as bacterial count at 16 times MIC after 24 hrs by colony counting method; assay type: functional; summary of the method: as §2
Staphylococcus aureus [26] = assay: Antimicrobial activity against vancomycin-resistant Staphylococcus aureus isolate MI assessed as bacterial count at 32 times MIC after 24 hrs by colony counting method; assay type: functional; summary of the method: as §1
Staphylococcus aureus [27] = assay: Antimicrobial activity against methicillin-resistant Staphylococcus aureus infected in patient with complicated skin and skin structure infections assessed as cure rate; assay type: functional
[28] = Staphylococcus haemolyticus, 24 h

Row | Compound | MBC50 [3] | MBC90 [3] | MBC [3, 28] | MIC50 [3, 28] | MIC90 [3, 28] | log10CFU/ml (Staphylococcus aureus [6]) | log10CFU/ml (Staphylococcus aureus [7]) | MBC (Staphylococcus aureus [8]) | MIC (Staphylococcus aureus [8]) | MBC (Staphylococcus aureus [11]) | MIC (Staphylococcus aureus [11]) | MBC50 (Staphylococcus aureus [14]) | MBC90 (Staphylococcus aureus [14]) | MBC (Staphylococcus aureus [14]; Staphylococcus aureus, 24 h) | MIC50 (Staphylococcus aureus [14]; Staphylococcus aureus, 24 h) | MIC90 (Staphylococcus aureus [14]; Staphylococcus aureus, 24 h) | log10CFU/ml (Staphylococcus aureus [15]) | log10CFU/ml (Staphylococcus aureus [16]) | log10CFU/ml (Staphylococcus aureus [18]) | MBC (Staphylococcus aureus [19]; Staphylococcus aureus, 24 h) | also measured
1 | CN[C@H](CC(C)C)C(=O)N[C@H]1C(=O)N[C@@H](CC(N)=O)C(=O)N[C@H]2C(=O)N[C@H]3C(=O)N[C@H](C(=O)N[C@H](C(=O)NCCCO/N=C(\C(=O)N[C@@H]4C(=O)N5C(C(=O)[O-])=C(C[n+]6ccccc6)CS[C@H]45)c4nc(N)sc4Cl)c4cc(O)cc(O)c4-c4cc3ccc4O)[C@H](O)c3ccc(c(Cl)c3)Oc3cc2cc(c3O[C@@H]2O[C@H](CO)[C@@H](O)[C@H](O)[C@H]2O[C@H]2C[C@](C)(N)[C@H](O)[C@H](C)O2)Oc2ccc(cc2Cl)[C@H]1O |  |  |  |  |  |  |  |  |  |  |  |  |  |  |  |  |  |  |  |  | fraction unbound [1]: 0.51; half-life [2]: 6.8 h; Drug uptake (Serum): 4.65 µg/mL
2 | CC(=O)NC[C@H]1CN(c2ccc(N3CCOCC3)c(F)c2)C(=O)O1 [LINEZOLID] | 8 µg/mL (≈ 23.7 µM) | 32 µg/mL (≈ 94.9 µM) | 1 µg/mL (≈ 2.96 µM) | 2 µg/mL (≈ 5.93 µM) | 2 µg/mL (≈ 5.93 µM) | 3.66 | 3.26 | 2 µg/mL (≈ 5.93 µM) | 1 µg/mL (≈ 2.96 µM) | 0.5 µg/mL (≈ 1.48 µM) | 0.25 µg/mL (≈ 0.741 µM) | 8 µg/mL (≈ 23.7 µM) | 32 µg/mL (≈ 94.9 µM) | 1 µg/mL (≈ 2.96 µM) | 2 µg/mL (≈ 5.93 µM) | 2 µg/mL (≈ 5.93 µM) | 4.25 | 4.8 | 3.19 | 1 µg/mL (≈ 2.96 µM) | log10CFU/ml (Staphylococcus aureus [4]): 3.24; log10CFU/ml (Staphylococcus aureus [5]): 4.24; log10CFU/ml (Staphylococcus aureus [9]): 4.95; log10CFU/ml (Staphylococcus aureus [10]): 4.2; log10CFU/ml (Staphylococcus aureus [12]): 1.55; log10CFU/ml (Staphylococcus aureus [13]): 3.64; log10CFU/ml (Staphylococcus aureus [17]): 1.31; MIC50 (Staphylococcus aureus [19]; Staphylococcus aureus, 24 h): 2 µg/mL (≈ 5.93 µM); MIC90 (Staphylococcus aureus [19]; Staphylococcus aureus, 24 h): 2 µg/mL (≈ 5.93 µM); log10CFU/ml (Staphylococcus aureus [20]): 2.13; MBC (Staphylococcus aureus [21]): 16 µg/mL (≈ 47.4 µM); MIC (Staphylococcus aureus [21]): 1 µg/mL (≈ 2.96 µM); MBC (Staphylococcus aureus [22]): 4 µg/mL (≈ 11.9 µM); MBC (Staphylococcus aureus [23]): 32 µg/mL (≈ 94.9 µM); MIC (Staphylococcus aureus [23]): 1 µg/mL (≈ 2.96 µM); log10CFU/ml (Staphylococcus aureus [24]): 4.89; log10CFU/ml (Staphylococcus aureus [25]): 3.98; log10CFU/ml (Staphylococcus aureus [26]): 4.52
3 | CN[C@H](CC(C)C)C(=O)N[C@H]1C(=O)N[C@@H](CC(N)=O)C(=O)N[C@H]2C(=O)N[C@H]3C(=O)N[C@H](C(=O)N[C@H](C(=O)O)c4cc(O)cc(O)c4-c4cc3ccc4O)[C@H](O)c3ccc(c(Cl)c3)Oc3cc2cc(c3O[C@@H]2O[C@H](CO)[C@@H](O)[C@H](O)[C@H]2O[C@H]2C[C@](C)(N)[C@H](O)[C@H](C)O2)Oc2ccc(cc2Cl)[C@H]1O [VANCOMYCIN] | 4 µg/mL (≈ 2.76 µM) | 8 µg/mL (≈ 5.52 µM) | 4 µg/mL (≈ 2.76 µM) | 4 µg/mL (≈ 2.76 µM) | 8 µg/mL (≈ 5.52 µM) | 4.3 | 3.32 | 8 µg/mL (≈ 5.52 µM) | 8 µg/mL (≈ 5.52 µM) | 128 µg/mL (≈ 88.3 µM) | 64 µg/mL (≈ 44.2 µM) | 4 µg/mL (≈ 2.76 µM) | 8 µg/mL (≈ 5.52 µM) | 4 µg/mL (≈ 2.76 µM) | 4 µg/mL (≈ 2.76 µM) | 8 µg/mL (≈ 5.52 µM) | 4.48 | 4.41 | 2.71 | 4 µg/mL (≈ 2.76 µM) | MIC [3, 28]: 4 µg/mL (≈ 2.76 µM); Activity (Staphylococcus aureus [27]): 91.9%; MIC (Staphylococcus aureus [14]; Staphylococcus aureus, 24 h): 4 µg/mL (≈ 2.76 µM); MBC50 (Staphylococcus aureus [19]): 4 µg/mL (≈ 2.76 µM); MBC90 (Staphylococcus aureus [19]): 8 µg/mL (≈ 5.52 µM); MIC (Staphylococcus aureus [19]; Staphylococcus aureus, 24 h): 4 µg/mL (≈ 2.76 µM); MIC50 (Staphylococcus aureus [19]; Staphylococcus aureus, 24 h): 4 µg/mL (≈ 2.76 µM); MIC90 (Staphylococcus aureus [19]; Staphylococcus aureus, 24 h): 8 µg/mL (≈ 5.52 µM); log10CFU/ml (Staphylococcus aureus [20]): 2.88; MBC (Staphylococcus aureus [21]): > 2050 µg/mL; MIC (Staphylococcus aureus [21]): 1020 µg/mL (≈ 707 µM); MBC (Staphylococcus aureus [22]): 64 µg/mL (≈ 44.2 µM); MIC (Staphylococcus aureus [22]): 32 µg/mL (≈ 22.1 µM); MBC (Staphylococcus aureus [23]): 4 µg/mL (≈ 2.76 µM); log10CFU/ml (Staphylococcus aureus [24]): 4.79; log10CFU/ml (Staphylococcus aureus [25]): 4.58

— ChEMBL document CHEMBL1687766, “In vitro activity of the new multivalent glycopeptide-cephalosporin antibiotic TD-1792 against vancomycin-nonsusceptible Staphylococcus isolates” (Antimicrob Agents Chemother, 2010)
